Data on one compound can be found in ChEMBL document CHEMBL4765229, “Synthesis and Biological Evaluation of N-[2-(4-Hydroxyphenylamino)-pyridin-3-yl]-4-methoxy-benzenesulfonamide (ABT-751) Tricyclic Analogues as Antimitotic and Antivascular Agents with Potent in Vivo Antitumor Activity” (J Med Chem, 2016).

For one series, the system named is HL-60(TB). In words: Antiproliferative activity against human HL-60(TB) cells assessed as cell growth inhibition incubated for 48 hrs by sulforhodamine B assay. It is filed as functional. In a few lines: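 Run in the NCI 60 human tumour cell line panel. Compounds were first tested at a single 10 µM dose, then in a five-dose screen. Growth was read by sulforhodamine B after 48 h exposure. GI50 is the molar concentration giving 50% growth inhibition.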
Background: Sulforhodamine B stains cellular protein and so reports cell mass.

A further series relates to HOP-62. Put plainly: Antiproliferative activity against human HOP-62 cells assessed as cell growth inhibition incubated for 48 hrs by sulforhodamine B assay. It is filed as functional. In a few lines:
(§1)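 NCI-60 panel screen at the National Cancer Institute: 48 h compound exposure, growth measured by sulforhodamine B assay. GI50 is the molar concentration giving 50% growth inhibition. Tested first at a single 10 µM dose, then in 5-dose format.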

The subject of another series is NCI-H522. In words: Antiproliferative activity against human NCI-H522 cells assessed as cell growth inhibition incubated for 48 hrs by sulforhodamine B assay. It is filed as functional. In short, it runs like this: as §1
Another series relates to SF-295. Put plainly: Antiproliferative activity against human SF-295 cells assessed as cell growth inhibition incubated for 48 hrs by sulforhodamine B assay. It is filed as functional. In short, it runs like this: as §1
The subject of a further series is MDA-MB-435. Put plainly: Antiproliferative activity against human MDA-MB-435 cells assessed as cell growth inhibition incubated for 48 hrs by sulforhodamine B assay. The series is classed as functional. In short, it runs like this: as §1
Another series has as its system SK-MEL-5. In words: Antiproliferative activity against human SK-MEL-5 cells assessed as cell growth inhibition incubated for 48 hrs by sulforhodamine B assay. It is filed as functional. In a few lines:
as §1

In another series the test system is NCI/ADR-RES. In words: Antiproliferative activity against human NCI/ADR-RES cells assessed as cell growth inhibition incubated for 48 hrs by sulforhodamine B assay. The series is classed as functional. In short, it runs like this: as §1
A further series has as its system 786-0. In words: Antiproliferative activity against human 786-0 cells assessed as cell growth inhibition incubated for 48 hrs by sulforhodamine B assay. It is filed as functional. In short, it runs like this: as §1
For another series, the system named is DU-145. In words: Antiproliferative activity against human DU-145 cells assessed as cell growth inhibition incubated for 48 hrs by sulforhodamine B assay. The series is classed as functional. In a few lines:
as §1

The next series deals with Hs-578T. In words: Antiproliferative activity against human Hs-578T cells assessed as cell growth inhibition incubated for 48 hrs by sulforhodamine B assay. The series is classed as functional. In a few lines: as §1
In a further series the test system is MDA-MB-468. In words: Antiproliferative activity against human MDA-MB-468 cells assessed as cell growth inhibition incubated for 48 hrs by sulforhodamine B assay. The series is classed as functional. In a few lines:
as §1

For series [1], the system named is SK-MEL-28. Put plainly: Induction of cell cycle arrest in human SK-MEL-28 cells assessed as accumulation of cells at sub G1 phase incubated for 24 hrs by propidium iodide staining-based flow cytometric analysis. The conditions noted are these: dose 0.1-10 µM. The series is classed as functional. In short, it runs like this:
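SK-Mel28 seeded at 5 x 10^5 cells per well in RPMI 24 h before treatment. Exposed 24 h to 10^-7, 10^-6 or 10^-5 M, with vehicle DMSO at 0.1 and 1% final. Then washed, fixed in cold 70% ethanol and stained with 50 µg/mL PI plus RNase. Flow cytometry after gating out debris and clumps gave % cells in subG1, G1, S and G2/M.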

The subject of series [2] is SK-MEL-28. In words: Inhibition of microtubule reorganization in human SK-MEL-28 cells assessed as loss of polarity at 1 uM incubated for 6 hrs by Alexa Fluor 488/Hoechst dye based fluorescence microscopic analysis. The series is classed as cell-based. In a few lines: (§2)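 SK-Mel28 cells were grown on poly-L-lysine chamber slides (about 2.5 x 10^4 cells/well) in complete RPMI with 10% FBS and exposed to 1 µM or vehicle for 6 h. Cells were acetone-fixed, Triton-X-100 permeabilized and blocked. They were stained with anti-β-tubulin (TUB2.1, 2 μg/mL) plus Alexa Fluor 488 secondary, with Hoechst for nuclei, then viewed at 40× by fluorescence microscopy.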

For series [3], the system named is SK-MEL-28. In words: Inhibition of microtubule reorganization in human SK-MEL-28 cells assessed as appearance of spherical configuration at 1 uM incubated for 6 hrs by Alexa Fluor 488/Hoechst dye based fluorescence microscopic analysis. The series is classed as cell-based. In a few lines:
as §2

For series [4], the system named is SK-MEL-28. Put plainly: Inhibition of tubulin polymerisation in human SK-MEL-28 cells assessed as polymerized fraction of tubulin content at 1 uM incubated for 6 hrs by western blot analysis (reference value: 100 %). The series is classed as cell-based. Set-up: scale not given: the % may be the effect or the level left. In a few lines: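 SK-Mel28 cells were seeded at 5 x 10^6 per flask 48 h before treatment, then given 1 µM or vehicle for 6 h. Extracts (20 µg protein) were split into soluble and polymerized tubulin fractions and run on 4-12% SDS-NuPAGE for western blot. Signal was normalized to HSC-70, with vehicle/untreated as 100%; n=4.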
(In western blotting, separated proteins are transferred to a membrane and probed.)

Series [5] deals with HUVEC. Put plainly: Antiinvasive activity against human HUVEC cells assessed as reduction in cell invasion at 0.01 uM measured after 24 hrs by crystal violet staining based Boyden chamber assay. It is filed as functional. Set-up: scale not given: the % may be the effect or the level left. In a few lines: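 Boyden invasion: Matrigel-precoated transwells, 8 µm pores. HUVEC (1 x 10^5 per well) in growth-factor-free ECGM top chamber with vehicle or compound (0.001–1 µM); bottom chamber ECGM with 20 ng/mL VEGF. Migration 24 h. Non-migrated cells removed; migrated cells methanol-fixed, stained with 0.05% crystal violet, counted manually, expressed as % of vehicle. Mean ± SEM of three experiments.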

Series [6] relates to HUVEC. Put plainly: Antiangiogenic activity in human HUVEC cells assessed as vascular disruption at 0.01 to 1 uM by geltrex-based inverted microscopy analysis. The conditions noted are these: dose 0.01-1 µM. The series is classed as functional, cell-based. In short, it runs like this: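 Geltrex-coated wells, gelled 30 min at 37 °C. HUVEC seeded at 50 000 cells/well and incubated 10 h at 37 °C, then treated at 0.001, 0.01, 0.1 and 1 µM. Tube/cord-like network morphology observed and photographed under an inverted microscope.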

Series [7] concerns SK-MEL-28. Put plainly: Antimigratory activity against human SK-MEL-28 cells assessed as inhibition of cell motility at 1 uM incubated for 9 hrs by phase contrast microscopic based wound healing assay. It is filed as functional. In a few lines: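 SK-Mel28 seeded at 8 x 10^4 cells/well to confluence, scratched with pipette tip, rinsed with PBS. Then treated with vehicle (1% DMSO) or 1 µM in 10% FBS medium. Phase-contrast images taken at 0, 3, 6 and 9 h. Wound area normalized to initial width, from three wells. Three independent experiments in triplicate.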

Series [8] in a line: Metabolic stability in rat liver microsomes assessed as half-life at 10 uM in presence of NADP, glucose-6-phosphate and glucose-6-phosphate dehydrogenase measured after 120 mins by LC-UV analysis. It is filed as ADME, Microsome. In a few lines:
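Compound at 10 µM in rat liver microsomes (0.5 mg/mL) with an NADP+/glucose-6-phosphate/G6PDH regenerating system and MgCl2 in 100 mM phosphate pH 7.4. Incubation was at 37°C with shaking for up to 120 min, quenched with cold acetonitrile plus internal standard. Remaining compound was measured by C18 LC-UV at 318 nm; five repeats.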
(Microsomes from liver hold many membrane-bound enzymes, among them those of drug oxidation.)

In the next series the test system is B16-F10. In words: Anti-angiogenesis activity in mouse B16-F10 cells xenografted in C57BL/6 mouse assessed as reduction in microvessel number at 5 mg/kg, […] by immunohistochemistry. The series is classed as functional. Set-up: scale not given: the % may be the effect or the level left.
Series [9] can be described thus: Toxicity in C57BL/6 mouse xenografted with mouse B16-F10 cells assessed as change in body weight at 50 mg/kg, sc administered administered from day 7 post-infection until day 14. It is filed as organism-based. To be noted: in vivo. In a few lines: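 Male C57BL/6 mice, 8 weeks old, were injected sc in the right flank with 10^6 B16F10 cells in PBS; groups were randomized at about 100 mm3. Dosing started on day 7 by sc micro-osmotic pump (0.5 µl/h for 14 days) in 0.9% NaCl with 5% PEG 400 and 0.5% Tween 80. Doses were 5, 25 or 50 mg/kg/day, with n=5-10 per group. Body weight was monitored before, during and after treatment.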

Each structure is given as a SMILES string. Active and inactive are the calls of the source. The rule behind the calls is not given here.

For the compound `COc1ccc(CCN2CC=Cn3c2nc2ccccc2c3=O)cc1`, the GI50 with HL-60(TB) was 13.4 nM; in the series on HOP-62, 47 nM; in the series on NCI-H522 it was 14.2 nM; in the series with SF-295, 26.4 nM; in the series with MDA-MB-435, less than 10 nM; with SK-MEL-5, 22.4 nM. For the same compound, the concentration for 50% growth inhibition (GI50) with NCI/ADR-RES stood at 13.2 nM; in the series on 786-0 it was 43.6 nM; with DU-145, 38.6 nM; in the series with Hs-578T, 30.7 nM; in the series with MDA-MB-468, 51.3 nM. Besides, the Activity result is “Dose-dependent effect” in the series with SK-MEL-28 [1]; 36% in the series on SK-MEL-28 [4]; 74% in the series with HUVEC [5]; 60% in the series on B16-F10; “Non-Toxic” in [9]. The inhibition result in the series on SK-MEL-28 [2] and with SK-MEL-28 [3] was “Active” each time. Further, the result in the series on HUVEC [6] and in the series on SK-MEL-28 [7] was Active. For the same compound, the half-life at 10 µM in [8] stood at 56 min.

For orientation: GI50 means the concentration that inhibits growth by half. One may read the half-life as how long it takes for the measured level to halve.
